In assay [1] the test system is Rattus norvegicus. Kind of assay: Antiinflammatory activity in albino rat assessed as inhibition of carrageenan-induced paw oedema at 100 mg/kg, po measured after 30 mins of carrageenan challenge relative to control. Type of assay: functional. Particulars: 0.5 h. In a few lines: (§1)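 Rat hind paw oedema induced by 0.1 mL 1% carrageenan injected subplantar into the right hind paw. Paw volume measured plethysmographically before carrageenan and at 30, 60, 120 and 180 min after. Percent oedema inhibition calculated versus a saline control group. Six animals per group, mean ± SE; one-way ANOVA with Tukey–Kramer test, p < 0.01.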
In general terms: In the carrageenan paw model, swelling and tenderness develop within hours.

The subject of assay [2] is Mus musculus. The assay can be described thus: Analgesic activity in Swiss albino mouse assessed as protection against acetic acid-induced writhing at 100 mg/kg, po administered 1 hr prior to acetic acid challenge relative to control measured after 3 hrs. It counts as functional. In short, it runs like this:
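Swiss albino mice (20–25 g), six per group. Baseline writhes counted over 20 min starting 5 min after ip 0.6% acetic acid (10 ml/kg); the same mice were dosed orally the next day, 1 h before acetic acid, and writhes counted again. Protection = (1 − […]) × 100. Mean ± SE; one-way ANOVA with Tukey–Kramer test, p < 0.01.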
For orientation: Writhing tests count abdominal constrictions after an irritant is injected.

For assay [3], the system named is Rattus norvegicus. The assay can be described thus: Antiinflammatory activity in albino rat assessed as inhibition of carrageenan-induced paw oedema at 100 mg/kg, po measured after 180 mins of carrageenan challenge relative to control. It counts as functional. Particulars: 3 h. In a few lines: as §1
The subject of assay [4] is Rattus norvegicus. The assay can be described thus: Antiinflammatory activity in albino rat assessed as inhibition of carrageenan-induced paw oedema at 100 mg/kg, po measured after 60 mins of carrageenan challenge relative to control. It counts as functional. Particulars: 1 h. In short, it runs like this:
as §1

The test system of assay [5] is Rattus norvegicus. The assay can be described thus: Antiinflammatory activity in albino rat assessed as inhibition of carrageenan-induced paw oedema at 100 mg/kg, po measured after 120 mins of carrageenan challenge relative to control. It counts as functional. Particulars: 2 h. In a few lines: as §1
The species entered for assay [6] is Rattus norvegicus. The assay can be described thus: animal or person. Particulars: albino, po, 1 h, read-out: INH.
The species entered for assay [7] is Rattus norvegicus. Kind of assay: animal or person. Particulars: albino, po, 3 h, read-out: INH.
For assay [8], the species on record is Rattus norvegicus. The assay can be described thus: animal or person. Particulars: albino, po, 2 h, read-out: INH.
For assay [9], the species on record is Rattus norvegicus. Kind of assay: animal or person. Particulars: albino, po, 0.5 h, read-out: INH.

For the compound `Cc1ccc(NCc2nc3ccc(Br)cc3[nH]2)cc1`, the inhibition in vivo at 100 mg/kg in [1] turned out to be 7.6%; in assay [3], 16.6%; in assay [4], 20%; in assay [5], 23.5%. Moreover, the Activity in [2] came out at 88%.
As to `Clc1cccc(NCc2nc3ccccc3[nH]2)c1`, the inhibition in vivo at 100 mg/kg came to 15.3% in assay [1], 44.4% in [3], 26.6% in [4] and 41.1% in [5]. Further, the Activity in assay [2] came to 81.33%.
On to `c1ccc(NCc2nc3ccccc3[nH]2)cc1`, for which the inhibition in vivo at 100 mg/kg in assay [1] turned out to be 7.6%; in assay [3], 38.8%; in assay [4], 26.6%; in assay [5], 41.1%. Further, the Activity in [2] is 72.33%.
Regarding `Brc1ccc(NCc2nc3ccc(Br)cc3[nH]2)cc1`, the Activity in [2] was 85.66%. Besides, the inhibition in vivo at 100 mg/kg in assay [3] was 16.6%; in [4], 20%; in [5], 23.5%.
With `Clc1cccc(NCc2nc3ccc(Br)cc3[nH]2)c1`, the inhibition in vivo at 100 mg/kg in [1] was determined as 7.6%; in assay [3], 16.6%; in assay [4], 26.6%; in assay [5] it was 17.6%. Moreover, the Activity in [2] is given as 89%.
As to `O=[N+]([O-])c1ccc2nc(CNc3ccc(Br)cc3)[nH]c2c1`, the inhibition in vivo at 100 mg/kg is 15.3% in [1], 22.2% in [3], 20% in assay [4] and 23.5% in [5]. The Activity in assay [2] amounted to 79%.
For `COc1ccc(NCc2nc3ccccc3[nH]2)cc1`, the inhibition in vivo at 100 mg/kg in assay [1] stood at 7.6%; in assay [3] it was 33.3%; in [4], 26.6%; in assay [5], 29.4%. The Activity in [2] is 83.33%.
Regarding `COc1ccc(NCc2nc3ccc(Br)cc3[nH]2)cc1`, in [2], the Activity amounted to 83.33%. Moreover, the inhibition in vivo at 100 mg/kg was 12.5% in [3], 13.3% in [4] and 17.6% in assay [5].
Take `Brc1ccc2nc(CNc3ccccc3)[nH]c2c1`: the inhibition in vivo at 100 mg/kg was found to be 7.6% in assay [1], 22.2% in assay [3], 26.6% in assay [4] and 29.4% in [5]. Moreover, the Activity in assay [2] stood at 80%.
`CS(=O)(=O)Nc1ccc([N+](=O)[O-])cc1Oc1ccccc1` [NIMESULIDE]: the inhibition in vivo at 50 mg/kg came out at 26.6% in [6], 44.4% in [7], 41.1% in assay [8] and 15.3% in assay [9].
For the compound `Clc1ccccc1NCc1nc2ccc(Br)cc2[nH]1`, the Activity in assay [2] was found to be 80%. The inhibition in vivo at 100 mg/kg turned out to be 22.2% in [3], 20% in assay [4] and 23.5% in assay [5].

The values above are taken from ChEMBL document CHEMBL1157854, “In-vivo analgesic and anti-inflammatory activities of newly synthesized benzimidazole derivatives” (2010).
